Test results taken from ChEMBL document CHEMBL3351896, “Small Molecule that Reverses Dexamethasone Resistance in T-cell Acute Lymphoblastic Leukemia (T-ALL)” (ACS Med Chem Lett, 2014).
The source made the active and inactive calls. The rule behind the calls is not given here.

Key:
Assay type in all cases: functional, cell-based
CUTLL1 [1] = assay: Effect on NXT1 gene expression in human CUTLL1 cells in absence of 1 uM dexamethasone at 30 uM after 24 hrs by microarray method
Procedure, shortened: (§1)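 CUTLL1 T-ALL cells exposed 24 h to vehicle (DMSO), dexamethasone alone (1 μM), test agent alone (30 μM), or dexamethasone (1 μM) plus test agent (30 μM), in triplicate. Expression profiled by microarray. Leading-edge genes from GSEA were compared between the dexamethasone-plus-agent and dexamethasone-alone groups, using glucocorticoid-regulated gene sets from ALL patients on glucocorticoid therapy.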

CUTLL1 [2] = assay: Effect on POLE2 gene expression in human CUTLL1 cells in absence of 1 uM dexamethasone at 30 uM after 24 hrs by microarray method
Procedure, shortened: (§2)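 Human CUTLL1 T-ALL cells exposed for 24 h to vehicle (DMSO), dexamethasone alone (1 μM), test compound alone (30 μM), or dexamethasone 1 μM plus compound 30 μM, each in triplicate. Expression profiled by microarray. Glucocorticoid-regulated gene sets from ALL patients on glucocorticoid therapy scored by GSEA. Leading-edge genes compared between the combination and dexamethasone alone.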

CUTLL1 [3] = assay: Effect on SKP2 gene expression in human CUTLL1 cells in absence of 1 uM dexamethasone at 30 uM after 24 hrs by microarray method; procedure, shortened: as §2
CUTLL1 [4] = assay: Effect on DSCC1 gene expression in human CUTLL1 cells in absence of 1 uM dexamethasone at 30 uM after 24 hrs by microarray method; procedure, shortened: as §1
CUTLL1 [5] = assay: Effect on BYSL gene expression in human CUTLL1 cells in presence of 1 uM dexamethasone at 30 uM after 24 hrs by microarray method; procedure, shortened: as §1
CUTLL1 [6] = assay: Increase in GR expression in human CUTLL1 cells at 50 uM after 6 hrs by Western blotting method
Procedure, shortened: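 CUTLL1 cells exposed to compound (25 or 50 μM) alone, with 1 μM dexamethasone, or with dexamethasone plus 1 μM RU486, for 6 or 24 h. GR measured as protein by Western blot and as transcript by RT-qPCR.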

CUTLL1 [7] = assay: Effect on MCM4 gene expression in human CUTLL1 cells in absence of 1 uM dexamethasone at 30 uM after 24 hrs by microarray method; procedure, shortened: as §1
CUTLL1 [8] = assay: Effect on NHP2 gene expression in human CUTLL1 cells in presence of 1 uM dexamethasone at 30 uM after 24 hrs by microarray method; procedure, shortened: as §1
CUTLL1 [9] = assay: Effect on TIPIN gene expression in human CUTLL1 cells in absence of 1 uM dexamethasone at 30 uM after 24 hrs by microarray method; procedure, shortened: as §2
CUTLL1 [10] = assay: Effect on SMAP2 gene expression in human CUTLL1 cells in presence of 1 uM dexamethasone at 30 uM after 24 hrs by microarray method; procedure, shortened: as §2
CUTLL1 [11] = assay: Effect on FEN1 gene expression in human CUTLL1 cells in presence of 1 uM dexamethasone at 30 uM after 24 hrs by microarray method; procedure, shortened: as §1
CUTLL1 [12] = assay: Effect on ATAD2 gene expression in human CUTLL1 cells in absence of 1 uM dexamethasone at 30 uM after 24 hrs by microarray method; procedure, shortened: as §1
CUTLL1 [13] = assay: Effect on APITD1 gene expression in human CUTLL1 cells in presence of 1 uM dexamethasone at 30 uM after 24 hrs by microarray method; procedure, shortened: as §1
CUTLL1 [14] = assay: Effect on DSCC1 gene expression in human CUTLL1 cells in presence of 1 uM dexamethasone at 30 uM after 24 hrs by microarray method; procedure, shortened: as §1
CUTLL1 [15] = assay: Effect on TK1 gene expression in human CUTLL1 cells in presence of 1 uM dexamethasone at 30 uM after 24 hrs by microarray method; procedure, shortened: as §2
CUTLL1 [16] = assay: Effect on SOCS1 gene expression in human CUTLL1 cells in absence of 1 uM dexamethasone at 30 uM after 24 hrs by microarray method; procedure, shortened: as §2
CUTLL1 [17] = assay: Effect on DDIT4 gene expression in human CUTLL1 cells in presence of 1 uM dexamethasone at 30 uM after 24 hrs by microarray method; procedure, shortened: as §1
CUTLL1 [18] = assay: Effect on PCNA gene expression in human CUTLL1 cells in absence of 1 uM dexamethasone at 30 uM after 24 hrs by microarray method; procedure, shortened: as §1

Nc1ncc(-c2ccncc2)c(C2CC2)n1
Activity (CUTLL1 [1]): inactive
Activity (CUTLL1 [2]): inactive
Activity (CUTLL1 [3]): inactive
Activity (CUTLL1 [4]): inactive
Activity (CUTLL1 [5]): Active
Activity (CUTLL1 [6]): Active
Activity (CUTLL1 [7]): inactive
Activity (CUTLL1 [8]): Active
Activity (CUTLL1 [9]): inactive
Activity (CUTLL1 [10]): Active
Activity (CUTLL1 [11]): Active
Activity (CUTLL1 [12]): inactive
Activity (CUTLL1 [13]): Active
Activity (CUTLL1 [14]): Active
Activity (CUTLL1 [15]): Active
Activity (CUTLL1 [16]): inactive
Activity (CUTLL1 [17]): Active
Activity (CUTLL1 [18]): inactive
